Source: ChEMBL document CHEMBL3525992, “Identification of 20(S)-protopanaxadiol metabolites in human liver microsomes and human hepatocytes” (Drug Metab Dispos, 2011)

Key:
Hepatocyte [1] = test: Drug level in human hepatocytes treated with 20(S)-protopanaxadiol at 50 uM after 180 mins by liquid chromatography-electrospray ionization ion trap mass spectrometry; assay type: ADME, cell-based; conditions: 3 h
Outline: (§1)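 Human hepatocytes (2 million cells/ml) in Williams' E medium with substrate 50 µM, 0.5% (v/v) final MeOH, 37°C for 3 h. Negative controls were substrate at 0 h and no substrate at 3 h. Quenched with equal volume acetonitrile, in duplicate. Methanol was added, then centrifugation, dry-down and reconstitution. Analysed by C8 reversed-phase LC with formic acid/methanol–ammonium acetate gradient, ESI ion trap MSⁿ, m/z 100–800.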

Liver microsome [2] = test: Retention time of the compound in mixed human liver microsomes treated with 20(S)-protopanaxadiol at 50 uM after 60 mins by liquid chromatography-electrospray ionization ion trap mass spectrometry; assay type: ADME; conditions: 1 h
Outline: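 Pooled HLM protein 1.0 mg/ml with substrate 50 µM in 100 mM potassium phosphate pH 7.4, 0.1% (v/v) final MeOH. Preincubated 3 min at 37°C, started with 2.0 mM NADPH, incubated 60 min. Stopped with equal volume ice-cold acetonitrile. Controls lacked NADPH or substrate, in duplicate. Analysed on C8 reversed-phase column, formic acid methanol/ammonium acetate gradient, ESI ion trap MSⁿ.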

[3] = Drug excretion in Sprague-Dawley rat feces treated with 20(S)-protopanaxadiol at 100 mg/kg/day, po qd for 11 days administered via gavage by liquid chromatography-electrospray ionization ion trap mass spectrometry; assay type: ADME, organism-based; parameters: route oral; conditions: in vivo, 264 h
Outline: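 PPD given by gavage at 10 mg/ml in 0.5% carboxymethyl cellulose sodium, 0.5% polysorbate-80 and 99% saline; 20 rats, one per metabolic cage. Feces collected over 0–288 h (48 h after last dose), blanks taken before dosing, frozen at -20°C.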

Liver microsome [4] = test: Drug metabolism in mixed human liver microsomes assessed as metabolite 7-1 ((2S,3S,4S,5R,6S)-6-(2-((2S,5S)-5-((3S,5R,8R,9R,10R,12R,14R,17S)-3,12-dihydroxy-4,4,8,10,14-pentamethylhexadecahydro-1H-cyclopenta[a]phenanthren-17-yl)-5-methyltetrahydrofuran-2-yl)propan-2-yloxy)-3,4,5-trihydroxytetrahydro-2H-pyran-2-carboxylic acid) formation at 50 uM after 120 mins by liquid chromatography-electrospray ionization ion trap mass spectrometry in presence of UDPGA; assay type: ADME
Outline: (§2)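 Pooled human liver microsomes, 1.0 mg/ml protein, in 50 mM Tris-HCl pH 7.4 with 10 mM MgCl₂, 2 mM UDPGA and 25 µg/mL alamethicin. Preincubated 3 min at 37°C, started with substrate 50 µM (final MeOH 0.1%), run 120 min, stopped with ice-cold acetonitrile. Time-0 controls; duplicates. Analysed by LC/ESI ion-trap MSn.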

[5] = Retention time of the compound treated with 20(S)-protopanaxadiol at 100 uM measured after 60 mins by liquid chromatography-electrospray ionization ion trap mass spectrometry in presence of 10 uM 3-chloroperoxybenzoic acid; assay type: physicochemical; conditions: 1 h
Outline: (§3)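 PPD 100 µM oxidised chemically with m-CPBA 10 µM in CH₂Cl₂, stirred at room temperature for 15 and 60 min. Mixture poured into Na₂CO₃-saturated ice water and extracted three times with ether before LC/MS analysis.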

[6] = Drug excretion in Sprague-Dawley rat feces assessed as metabolite 2 ((20S,24S)-epoxydammarane-3,12,25-triol) level at 100 mg/kg/day, po qd for 11 days administered via gavage by liquid chromatography-electrospray ionization ion trap mass spectrometry; assay type: ADME, organism-based; parameters: route oral; conditions: in vivo, 264 h
Outline: (§4)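 Rats given PPD by gavage at 100 mg/kg/day once daily for 11 days, as a 10 mg/ml solution in 0.5% carboxymethyl cellulose sodium, 0.5% polysorbate-80 and 99% saline; 20 rats housed singly in metabolic cages. Feces collected over 0–288 h and frozen at -20°C; blank feces taken before dosing.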

Liver microsome [7] = test: Drug metabolism in mixed human liver microsomes assessed as metabolite 5 ((20S,24R)-epoxydammarane-12,25-diol-3-one) formation at 50 uM after 60 mins by liquid chromatography-electrospray ionization ion trap mass spectrometry; assay type: ADME; conditions: 1 h
Outline: (§5)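 Pooled human liver microsomes, 1.0 mg/ml protein, with substrate 50 µM in 100 mM potassium phosphate pH 7.4 (final MeOH 0.1% v/v). Preincubated 3 min at 37°C, started with NADPH 2.0 mM, run 60 min, stopped with ice-cold acetonitrile. Controls lacked NADPH or substrate; duplicates. Metabolites profiled by LC/ESI ion-trap MSn.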

[8] = Drug metabolism in human hepatocytes assessed as metabolite 3 ((20S,24R)-epoxydammarane-3,12,25-triol) formation at 50 uM after 180 mins by liquid chromatography-electrospray ionization ion trap mass spectrometry; assay type: ADME, cell-based, Hepatocyte; conditions: 3 h
[9] = Oral bioavailability in rat at 25 mg/kg; assay type: ADME, organism-based; conditions: in vivo
[10] = Oral bioavailability in dog at 8 mg/kg; assay type: ADME, organism-based, Canis lupus familiaris; conditions: in vivo
[11] = Retention time of the compound at 100 uM measured after 60 mins by liquid chromatography-electrospray ionization ion trap mass spectrometry in presence of 10 uM 3-chloroperoxybenzoic acid; assay type: physicochemical; conditions: 1 h; outline: as §3
Liver microsome [12] = test: Drug metabolism in mixed human liver microsomes assessed as metabolite 3 ((20S,24R)-epoxydammarane-3,12,25-triol) formation at 50 uM after 60 mins by liquid chromatography-electrospray ionization ion trap mass spectrometry; assay type: ADME; conditions: 1 h; outline: as §5
[13] = Drug metabolism in human hepatocytes assessed as metabolite 2 ((20S,24S)-epoxydammarane-3,12,25-triol) formation at 50 uM after 180 mins by liquid chromatography-electrospray ionization ion trap mass spectrometry; assay type: ADME, cell-based, Hepatocyte; conditions: 3 h
[14] = Drug metabolism in human hepatocytes assessed as metabolite 6-1 ((3S,6S)-6-((3S,5R,8R,9R,10R,12R,14R,17S)-3,12-dihydroxy-4,4,8,10,14-pentamethylhexadecahydro-1H-cyclopenta[a]phenanthren-17-yl)-2-methylheptane-2,3,6-triol) formation at 50 uM after 180 mins by liquid chromatography-electrospray ionization ion trap mass spectrometry; assay type: ADME, cell-based, Hepatocyte; conditions: 3 h
[15] = Drug excretion in Sprague-Dawley rat feces assessed as metabolite 5 ((20S,24R)-epoxydammarane-12,25-diol-3-one) level at 100 mg/kg/day, po qd for 11 days administered via gavage by liquid chromatography-electrospray ionization ion trap mass spectrometry; assay type: ADME, organism-based; parameters: route oral; conditions: in vivo, 264 h; outline: as §4
[16] = Drug excretion in Sprague-Dawley rat feces assessed as metabolite 4 ((20S,24S)-epoxydammarane-12,25-diol-3-one) level at 100 mg/kg/day, po qd for 11 days administered via gavage by liquid chromatography-electrospray ionization ion trap mass spectrometry; assay type: ADME, organism-based; parameters: route oral; conditions: in vivo, 264 h; outline: as §4
Liver microsome [17] = test: Drug metabolism in mixed human liver microsomes assessed as metabolite 2 ((20S,24S)-epoxydammarane-3,12,25-triol) formation at 50 uM after 60 mins by liquid chromatography-electrospray ionization ion trap mass spectrometry; assay type: ADME; conditions: 1 h; outline: as §5
[18] = Drug metabolism in human hepatocytes assessed as metabolite 4 ((20S,24S)-epoxydammarane-12,25-diol-3-one) formation at 50 uM after 180 mins by liquid chromatography-electrospray ionization ion trap mass spectrometry; assay type: ADME, cell-based, Hepatocyte; conditions: 3 h
Liver microsome [19] = test: Drug metabolism in mixed human liver microsomes assessed as metabolite 6 ((24S,25)-epoxydammarane-3,12,20-triol formation at 50 uM after 60 mins by liquid chromatography-electrospray ionization ion trap mass spectrometry; assay type: ADME; conditions: 1 h; outline: as §5
[20] = Drug excretion in Sprague-Dawley rat feces assessed as metabolite 3 ((20S,24R)-epoxydammarane-3,12,25-triol) level at 100 mg/kg/day, po qd for 11 days administered via gavage by liquid chromatography-electrospray ionization ion trap mass spectrometry; assay type: ADME, organism-based; parameters: route oral; conditions: in vivo, 264 h; outline: as §4
[21] = Drug metabolism in human hepatocytes assessed as metabolite 5 ((20S,24R)-epoxydammarane-12,25-diol-3-one) formation at 50 uM after 180 mins by liquid chromatography-electrospray ionization ion trap mass spectrometry; assay type: ADME, cell-based, Hepatocyte; conditions: 3 h
Liver microsome [22] = test: Drug metabolism in mixed human liver microsomes assessed as metabolite 4 ((20S,24S)-epoxydammarane-12,25-diol-3-one) formation at 50 uM after 60 mins by liquid chromatography-electrospray ionization ion trap mass spectrometry; assay type: ADME; conditions: 1 h; outline: as §5
[23] = Drug metabolism in human hepatocytes assessed as metabolite 7-1 ((2S,3S,4S,5R,6S)-6-(2-((2S,5S)-5-((3S,5R,8R,9R,10R,12R,14R,17S)-3,12-dihydroxy-4,4,8,10,14-pentamethylhexadecahydro-1H-cyclopenta[a]phenanthren-17-yl)-5-methyltetrahydrofuran-2-yl)propan-2-yloxy)-3,4,5-trihydroxytetrahydro-2H-pyran-2-carboxylic acid) formation at 50 uM after 180 mins by liquid chromatography-electrospray ionization ion trap mass spectrometry; assay type: ADME, cell-based, Hepatocyte; conditions: 3 h
[24] = Drug metabolism in human hepatocytes assessed as metabolite 6-2 ((3R,6S)-6-((3S,5R,8R,9R,10R,12R,14R,17S)-3,12-dihydroxy-4,4,8,10,14-pentamethylhexadecahydro-1H-cyclopenta[a]phenanthren-17-yl)-2-methylheptane-2,3,6-triol) formation at 50 uM after 180 mins by liquid chromatography-electrospray ionization ion trap mass spectrometry; assay type: ADME, cell-based, Hepatocyte; conditions: 3 h
[25] = Drug metabolism in human hepatocytes assessed as metabolite 7-2 ((2S,3S,4S,5R,6S)-6-(2-((2R,5S)-5-((3S,5R,8R,9R,10R,12R,14R,17S)-3,12-dihydroxy-4,4,8,10,14-pentamethylhexadecahydro-1H-cyclopenta[a]phenanthren-17-yl)-5-methyltetrahydrofuran-2-yl)propan-2-yloxy)-3,4,5-trihydroxytetrahydro-2H-pyran-2-carboxylic acid) formation at 50 uM after 180 mins by liquid chromatography-electrospray ionization ion trap mass spectrometry; assay type: ADME, cell-based, Hepatocyte; conditions: 3 h
[26] = Drug metabolism in human hepatocytes assessed as metabolite 6 ((24S,25)-epoxydammarane-3,12,20-triol formation at 50 uM after 180 mins by liquid chromatography-electrospray ionization ion trap mass spectrometry; assay type: ADME, cell-based, Hepatocyte; conditions: 3 h
Liver microsome [27] = test: Drug metabolism in mixed human liver microsomes assessed as glucuronide conjugate metabolite level at 50 uM after 120 mins by liquid chromatography-electrospray ionization ion trap mass spectrometry in presence of UDPGA; assay type: ADME; conditions: 2 h; outline: as §2
Hepatocyte [28] = test: Retention time of the compound in human hepatocytes treated with 20(S)-protopanaxadiol at 50 uM after 180 mins by liquid chromatography-electrospray ionization ion trap mass spectrometry; assay type: ADME, cell-based; conditions: 3 h; outline: as §1
Liver microsome [29] = test: Drug metabolism in mixed human liver microsomes assessed as metabolite 7-2 ((2S,3S,4S,5R,6S)-6-(2-((2R,5S)-5-((3S,5R,8R,9R,10R,12R,14R,17S)-3,12-dihydroxy-4,4,8,10,14-pentamethylhexadecahydro-1H-cyclopenta[a]phenanthren-17-yl)-5-methyltetrahydrofuran-2-yl)propan-2-yloxy)-3,4,5-trihydroxytetrahydro-2H-pyran-2-carboxylic acid) formation at 50 uM after 120 mins by liquid chromatography-electrospray ionization ion trap mass spectrometry in presence of UDPGA; assay type: ADME; outline: as §2

CC(C)(O)[C@H]1CC[C@@](C)([C@H]2CC[C@]3(C)[C@@H]2[C@H](O)C[C@@H]2[C@@]4(C)CCC(=O)C(C)(C)[C@@H]4CC[C@]23C)O1
19.7 min: Retention_time (Liver microsome [2])
metabolite_detected: Drug metabolism (Hepatocyte [1]) | Drug excretion [3]

CC(C)(O)[C@@H]1CC[C@@](C)([C@H]2CC[C@]3(C)[C@@H]2[C@H](O)C[C@@H]2[C@@]4(C)CC[C@H](O)C(C)(C)[C@@H]4CC[C@]23C)O1
19.2 min: Retention_time [5] | Retention_time (Liver microsome [2])
metabolite_detected: Drug metabolism (Liver microsome [4]) | Drug metabolism (Hepatocyte [1]) | Drug excretion [3]

CC(C)=CCC[C@](C)(O)[C@H]1CC[C@]2(C)[C@@H]1[C@H](O)C[C@@H]1[C@@]3(C)CC[C@H](O)C(C)(C)[C@@H]3CC[C@]12C
9.6%: bioavailability [10]
22.3 min: Retention_time [11]
metabolite_detected: Drug excretion [6] | Drug metabolism (Liver microsome [7]) | Drug metabolism [8] | Drug metabolism (Liver microsome [12]) | Drug metabolism [13] | Drug metabolism [14] | Drug excretion [15] | Drug excretion [16] | Drug metabolism (Liver microsome [17]) | Drug metabolism [18] | Drug metabolism (Liver microsome [19]) | Drug excretion [20] | Drug metabolism [21] | Drug metabolism (Liver microsome [22]) | Drug metabolism [23] | Drug metabolism [24] | Drug metabolism [25] | Drug metabolism [26]
metabolite_not_detected: Drug metabolism (Liver microsome [27])
31%: bioavailability [9]

CC(C)(O)[C@H](O)CC[C@](C)(O)[C@H]1CC[C@]2(C)[C@@H]1[C@H](O)C[C@@H]1[C@@]3(C)CC[C@H](O)C(C)(C)[C@@H]3CC[C@]12C
15.8 min: Retention_time (Hepatocyte [28])

CC(C)(O)[C@H]1CC[C@@](C)([C@H]2CC[C@]3(C)[C@@H]2[C@H](O)C[C@@H]2[C@@]4(C)CC[C@H](O)C(C)(C)[C@@H]4CC[C@]23C)O1
19.8 min: Retention_time [5] | Retention_time (Liver microsome [2])
metabolite_detected: Drug metabolism (Hepatocyte [1]) | Drug excretion [3] | Drug metabolism (Liver microsome [29])
